Measurements published in ChEMBL document CHEMBL5033992, “Discovery and Synthesis of a Pyrimidine-Based Aurora Kinase Inhibitor to Reduce Levels of MYC Oncoproteins” (J Med Chem, 2021).
Activity calls are given as the source filed them. The calls are words filed in the database; no cut-off is given here.

Assays:
[1] = target: T1, Aurora kinase A (Homo sapiens) (UniProt O14965); assay: Inhibition of recombinant GST-tagged N-terminal truncated human Aurora A (123 to 401 residues) expressed in Sf9 insect cell using tetra-LRRASLG peptide as substrate at 100 nM incubated for 120 mins by Kinase-Glo plus luminescent kinase assay relative to control
T1 sequence (whole entry): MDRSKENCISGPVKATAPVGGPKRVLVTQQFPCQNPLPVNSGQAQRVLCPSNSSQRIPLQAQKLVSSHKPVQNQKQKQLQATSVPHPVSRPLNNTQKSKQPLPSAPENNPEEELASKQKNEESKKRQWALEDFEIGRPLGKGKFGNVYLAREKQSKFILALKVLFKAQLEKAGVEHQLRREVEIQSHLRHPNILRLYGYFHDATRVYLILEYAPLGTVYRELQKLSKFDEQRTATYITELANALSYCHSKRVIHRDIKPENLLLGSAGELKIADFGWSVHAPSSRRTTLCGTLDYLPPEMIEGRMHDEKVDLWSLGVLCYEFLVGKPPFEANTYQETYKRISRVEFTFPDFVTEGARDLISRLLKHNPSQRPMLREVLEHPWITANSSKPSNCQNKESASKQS

[2] = Half life in ICR mouse at 10 mg/kg, po measured up to 24 hrs by LC-MS/MS analysis; assay type: ADME, organism-based; conditions: in vivo
[3] = AUC (0 to inf) in ICR mouse at 10 mg/kg, po measured up to 24 hrs by LC-MS/MS analysis; assay type: ADME, organism-based; set-up: route oral, dose 10 mg/kg, time <=24; conditions: in vivo
[4] = Tmax in ICR mouse at 10 mg/kg, po measured up to 24 hrs by LC-MS/MS analysis; assay type: ADME, organism-based; conditions: in vivo
[5] = Cmax in ICR mouse at 10 mg/kg, po measured up to 24 hrs by LC-MS/MS analysis; assay type: ADME, organism-based; set-up: route oral, dose 10 mg/kg, time <=24; conditions: in vivo
[6] = Effect on MYCN protein expression level in human SKNBE2 cells assessed as fold change at 1 uM incubated for 24 hrs by Western blot analysis relative to control; assay type: functional, SK-N-BE(2)
Outline: (§1)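 Cells treated with compound at various concentrations for 24 h, then washed in PBS, lysed in Laemmli buffer and boiled 10 min. Lysates run on SDS-PAGE, transferred to PVDF and probed with antibodies, then AP- or HRP-conjugated secondaries with chemiluminescent detection. Loading control β-actin. NCI-H82 grown in RPMI1640 and SK-N-BE(2) in MEM, each with 10% FBS. Relative levels quantified from triplicate experiments.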

[7] = Effect on cMYC protein expression level in human NCI-H82 cells assessed as fold change at 1 uM incubated for 24 hrs by Western blot analysis relative to control; assay type: functional
Outline: as §1

[8] = AUC (0 to inf) in ICR mouse at 2 mg/kg, iv measured up to 24 hrs by LC-MS/MS analysis; assay type: ADME, organism-based; set-up: route intravenous, dose 2 mg/kg, time <=24; conditions: in vivo; for AUC(0-inf): ICR
[9] = Volume of distribution at steady state in ICR mouse at 2 mg/kg, iv measured up to 24 hrs by LC-MS/MS analysis; assay type: ADME, organism-based; conditions: in vivo, read-out: Vdss
[10] = Clearance in ICR mouse at 2 mg/kg, iv measured up to 24 hrs by LC-MS/MS analysis; assay type: ADME, organism-based; conditions: in vivo
[11] = Oral bioavailability in ICR mouse at 10 mg/kg measured up to 24 hrs by LC-MS/MS analysis; assay type: ADME, organism-based; conditions: in vivo
[12] = Half life in ICR mouse at 2 mg/kg, iv measured up to 24 hrs by LC-MS/MS analysis; assay type: ADME, organism-based; conditions: in vivo
NCI-H82 [13] = assay: Growth inhibition of human NCI-H82 cells assessed as reduction in cell viability after 72 hrs by PrestoBlue Cell Viability assay; assay type: functional, cell-based; conditions: NCI-H82, 72 h
Outline: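 Cells seeded at 5000–10,000 per well, grown 24 h in RPMI1640 with 10% FBS and antibiotics, then exposed to compound at 0–10 μM for 72 h. Viability read by PrestoBlue fluorescence. IC50 from triplicate eight-point titration.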

NCI-H82 [14] = assay: Induction of cell cycle arrest in human NCI-H82 cells at 1 uM after 24 hrs by Propidium iodide staining based flow cytometric analysis; assay type: functional
SK-N-BE(2) [15] = assay: Growth inhibition of human SKNBE2 cells assessed as reduction in cell viability after 24 hrs by PrestoBlue Cell Viability assay; conditions: SKNBE2, 24 h
NCI-H446 [16] = assay: Anti-tumor activity against human NCI-H446 cells xenografted in athymic nu/nu nude mouse assessed as reduction in tumor volume at 50 to 100 mg/kg, po administered at 5 on-2-off for 2 to 4 weeks; assay type: functional, organism-based; conditions: dose 50-100 mg/kg, time 2-4 weeks
Outline: (§2)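 Male athymic nu/nu mice, 6 weeks old, inoculated subcutaneously with 1 × 10⁶ NCI-H446 cells in saline with 50% Matrigel. Dosing IV or oral, vehicle 5% dimethylacetamide/95% PEG400, on a 5-on-2-off schedule for 2–4 weeks once tumors reached ≥200 mm³. Caliper volume = length × width²/2; tumors and body weight measured at least twice weekly. ANOVA with Student–Newman–Keuls, P < 0.05.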

[17] = Toxicity in athymic nu/nu nude mouse xenografted with NCI-H446 cells assessed as reduction in body weight at 50 to 100 mg/kg, po administered at 5 on-2-off for 2 to 4 weeks relative to control; assay type: organism-based; set-up: scale not given: the % may be the effect or the level left; conditions: in vivo, dose lower 50 mg/kg, time lower 2 weeks, dose upper 100 mg/kg, time upper 4 weeks
Outline: as §2

NCI-H82 [18] = assay: Down regulation of Cyclin B1 expression in human NCI-H82 cells at 50 to 1000 nM after 24 hrs by Western blot analysis; assay type: functional, cell-based; conditions: dose 50-1000 nM
Outline: as §1

NCI-H446 [19] = assay: Induction of apoptosis in human NCI-H446 cells xenografted in athymic nu/nu nude mouse assessed as increase in cleaved PARP1 protein expression level at 100 mg/kg, po measured up to 24 hrs by Western blot analysis; conditions: time hrs <=24
NCI-H82 [20] = assay: Inhibition of Histone H3 phosphorylation in human NCI-H82 cells assessed as reduction in phosphorylation at Ser 10 residue at 50 to 1000 nM after 24 hrs by Western blot analysis; assay type: cell-based; conditions: dose 50-1000 nM
Outline: as §1

[21] = Inhibition of Histone H3 phosphorylation in human NCI-H446 cells xenografted in assessed as reduction in phosphorylation at Ser 10 residue at 100 mg/kg, po measured upto 8 hrs by western blot analysis relative to control
[22] = target: Aurora kinase B (Homo sapiens) (UniProt Q96GD4); assay: Inhibition of Aurora B phosphorylation in human NCI-H82 cells assessed as reduction in phosphorylation at Thr 232 residue at 50 to 1000 nM after 24 hrs by Western blot analysis; assay type: cell-based; conditions: dose 50-1000 nM
Outline: as §1

SK-N-BE(2) [23] = assay: Down regulation of Cyclin B1 expression in human SKNBE2 cells at 50 to 1000 nM after 24 hrs by Western blot analysis; assay type: functional, cell-based; conditions: dose 50-1000 nM
Outline: as §1

SKNBE2 = assay: Inhibition of Histone H3 phosphorylation in human SKNBE2cells assessed as reduction in phosphorylation at Ser 10 residue at 50 to 1000 nM after 24 hrs by Western blot analysis; conditions: dose 50-1000 nM
Outline: as §1

[24] = target: Aurora kinase B (Homo sapiens) (UniProt Q96GD4); assay: Inhibition of Aurora B phosphorylation in human SKNBE2 cells assessed as reduction in phosphorylation at Thr 232 residue at 50 to 1000 nM after 24 hrs by Western blot analysis; assay type: cell-based; conditions: dose 50-1000 nM
Outline: as §1

Aurora kinase B (Homo sapiens), sequence (Q96GD4 whole entry): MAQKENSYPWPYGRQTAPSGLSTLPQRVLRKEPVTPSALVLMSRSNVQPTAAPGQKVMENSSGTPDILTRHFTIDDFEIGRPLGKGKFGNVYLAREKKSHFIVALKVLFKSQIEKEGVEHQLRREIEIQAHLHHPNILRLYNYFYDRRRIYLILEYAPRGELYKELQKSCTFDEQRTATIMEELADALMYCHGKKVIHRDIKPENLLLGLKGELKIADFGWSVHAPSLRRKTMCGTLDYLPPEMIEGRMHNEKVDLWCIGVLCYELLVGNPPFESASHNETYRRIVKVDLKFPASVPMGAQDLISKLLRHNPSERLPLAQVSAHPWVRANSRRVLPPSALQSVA

Structure (SMILES): CCN1CCN(c2cc(Nc3cc(C)[nH]n3)nc(N[C@H]3CCN(C(=O)c4cc(F)c(Cl)c(F)c4)C3)n2)CC1
- inhibition [1]: < 50%

Structure (SMILES): CCOC(=O)n1nc(Nc2cc(N3CCN(CC)CC3)nc(N[C@H]3CCN(C(=O)c4ccc(Cl)cc4F)C3)n2)cc1C
- half-life [2]: 2.3 h
- AUC(0-inf) [3]: 961 ng·h/mL
- Tmax [4]: 0.4 h
- Cmax [5]: 274 ng/mL

Structure (SMILES): CCN1CCN(c2cc(Nc3cc(C)[nH]n3)nc(N[C@H]3CCN(C(=O)c4cc(F)c(F)cc4F)C3)n2)CC1
- inhibition [1]: < 50%

Structure (SMILES): CCN1CCN(c2cc(Nc3cc(C)[nH]n3)nc(N[C@H]3CCN(C(=O)c4ccccc4)C3)n2)CC1
- fold change (FC) [6]: 0.919
- fold change (FC) [7]: 0.93

Structure (SMILES): Cc1cc(Nc2cc(N3CC(N(C)C)C3)nc(N[C@H]3CCN(C(=O)c4cccc(Cl)c4F)C3)n2)n[nH]1
- fold change (FC) [6]: 0.754
- fold change (FC) [7]: 1.084

Structure (SMILES): CCN1CCN(c2cc(Nc3cc(C)[nH]n3)nc(N[C@H]3CCN(C(=O)c4ccc(Cl)nc4F)C3)n2)CC1
- inhibition [1]: < 50%

Structure (SMILES): Cc1cc(Nc2cc(N3CCN(C)CC3)nc(N[C@H]3CCN(C(=O)c4cccc(Cl)c4F)C3)n2)n[nH]1
- fold change (FC) [6]: 0.815
- fold change (FC) [7]: 0.843

Structure (SMILES): CCN1CCN(c2cc(Nc3cc(C)nn3C(=O)OC(C)(C)C)nc(N[C@H]3CCN(C(=O)c4ccc(Cl)cc4F)C3)n2)CC1
- half-life [2]: 3.3 h
- AUC(0-inf) [8]: 780 ng·h/mL
- AUC(0-inf) [3]: 1130 ng·h/mL
- Vd [9]: 4.9 L/kg
- Tmax [4]: 0.5 h
- clearance [10]: 38 mL/min/kg
- bioavailability [11]: 28.9%
- half-life [12]: 5 h
- Cmax [5]: 690 ng/mL

Structure (SMILES): CCC(=O)n1nc(Nc2cc(N3CCN(CC)CC3)nc(N[C@H]3CCN(C(=O)c4ccc(Cl)cc4F)C3)n2)cc1C
- half-life [2]: 1.9 h
- AUC ([8]; 24 h): 351 ng·h/mL
- AUC(0-inf) [3]: 243 ng·h/mL
- Vd [9]: 0.9 L/kg
- Tmax [4]: 0.4 h
- half-life [12]: 1 h
- Cmax [5]: 114 ng/mL

Structure (SMILES): CCN1CCN(c2cc(Nc3cc(C)[nH]n3)nc(N[C@H]3CCN(S(=O)(=O)c4ccc(Cl)cc4F)C3)n2)CC1
- inhibition [1]: < 50%

Structure (SMILES): CCN(CCCOc1ccc2c(Nc3cc(CC(=O)Nc4cccc(F)c4)[nH]n3)ncnc2c1)CCOP(=O)(O)O [BARASERTIB]
- IC50 (NCI-H82 [13]): 1 nM
- Activity (NCI-H82 [14]): Active
- IC50 (SK-N-BE(2) [15]): 1 nM

Structure (SMILES): Cc1cc(Nc2cc(N(C)CCN(C)C)nc(N[C@H]3CCN(C(=O)c4cccc(Cl)c4F)C3)n2)n[nH]1
- fold change (FC) [6]: 0.805
- fold change (FC) [7]: 0.911

Structure (SMILES): CCN1CCN(C(=O)Cc2ccc(Nc3ncc(F)c(Nc4ccc(C(=O)Nc5ccccc5Cl)cc4)n3)cc2)CC1
- IC50 (NCI-H82 [13]): 1 nM
- IC50 (SK-N-BE(2) [15]): 1 nM

Structure (SMILES): CCN1CCN(c2cc(Nc3cc(C)nn3C(=O)C(C)(C)C)nc(N[C@H]3CCN(C(=O)c4ccc(Cl)cc4F)C3)n2)CC1
- half-life [2]: 2.2 h
- AUC(0-inf) [8]: 401 ng·h/mL
- AUC(0-inf) [3]: 157 ng·h/mL
- Vd [9]: 18.8 L/kg
- Tmax [4]: 1.4 h
- clearance [10]: 73.3 mL/min/kg
- bioavailability [11]: 7.8%
- half-life [12]: 5.5 h
- Cmax [5]: 36.1 ng/mL

Structure (SMILES): CCN1CCN(c2cc(Nc3cc(C)[nH]n3)nc(N[C@H]3CCN(C(=O)c4cccc(Cl)c4F)C3)n2)CC1
- fold change (FC) [6]: 0.741

Structure (SMILES): CCN1CCN(c2cc(Nc3cc(C)[nH]n3)nc(N[C@H]3CCN(C(=O)c4ccc(C(F)(F)F)cc4F)C3)n2)CC1
- inhibition [1]: < 50%

Structure (SMILES): CCOC(=O)n1nc(C)cc1Nc1cc(N2CCN(CC)CC2)nc(N[C@H]2CCN(C(=O)c3ccc(Cl)cc3F)C2)n1
- Activity (NCI-H446 [16]): Dose-Dependent Effect
- half-life [2]: 2.7 h
- AUC(0-inf) [8]: 1480 ng·h/mL
- AUC(0-inf) [3]: 4050 ng·h/mL
- Vd [9]: 2.8 L/kg
- Tmax [4]: 0.3 h
- Activity [17]: < 5%
- clearance [10]: 20 mL/min/kg
- bioavailability [11]: 54.5%
- half-life [12]: 5.8 h
- Cmax [5]: 1090 ng/mL

Structure (SMILES): Cc1cc(Nc2cc(N3CC[C@H](N(C)C)C3)nc(N[C@H]3CCN(C(=O)c4cccc(Cl)c4F)C3)n2)n[nH]1
- fold change (FC) [6]: 0.809
- fold change (FC) [7]: 0.996

Structure (SMILES): COc1cc(Nc2ncc3c(n2)-c2ccc(Cl)cc2C(c2c(F)cccc2OC)=NC3)ccc1C(=O)O [ALISERTIB]
- Activity (NCI-H82 [18]): Active
- Activity (NCI-H446 [19]): Active
- inhibition (NCI-H82 [20]): Active
- inhibition in vivo at 100 mg/kg [21]: > 90%
- inhibition [22]: Dose-Dependent Effect
- Activity (SK-N-BE(2) [23]): Active
- inhibition (SKNBE2): Active
- inhibition [24]: Dose-Dependent Effect
